Laboratory results: ChEMBL document CHEMBL4613286, “Developing Cyclic Opioid Analogues: Fluorescently Labeled Bioconjugates of Biphalin” (ACS Med Chem Lett, 2020)

Legend:
[1] = target: T1, Delta-type opioid receptor (Homo sapiens, UniProt P41143); test: Displacement of [3H]diprenorphine human delta opioid receptor expressed in CHO cell membranes after 1 hr by micro beta2 scintillation counting method
Mu-type opioid receptor [2] = target: T2, Mu-type opioid receptor (Homo sapiens, UniProt P35372); test: Displacement of [3H]diprenorphine human MOR expressed in CHO cell membranes after 1 hr by micro beta2 scintillation counting method; type: cell-based
[3] = target: T3, Kappa-type opioid receptor (Homo sapiens, UniProt P41145); test: Displacement of [3H]diprenorphine human kappa opioid receptor expressed in CHO cell membranes after 1 hr by micro beta2 scintillation counting method
Procedure, shortened: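 Membranes (20–25 μg protein) from CHO cells expressing human DOR or KOR were incubated 1 h at rt with concentration curves of compound and fixed 3H-diprenorphine (1.2–4.6 nM). Incubations ended by rapid GF/B filtration, then scintillation counted. […] Ki from one-site competition fit using the radioligand KD measured in each cell line. Mean ± SEM, N = 3.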

Homo sapiens = organism: Homo sapiens; test: Selectivity index, ratio of Ki for displacement of [3H]diprenorphine human mu opioid receptor expressed in CHO cell membranes to Ki for displacement of [3H]diprenorphine human delta opioid receptor expressed in CHO cell membranes
[4] = target: T1, Delta-type opioid receptor; test: Agonist activity at human DOR expressed in CHO cell membranes after 1 hr by [35S]GTPgammaS binding assay; type: functional
Procedure, shortened: (§1)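 Membranes (15 μg protein) from CHO cells stably expressing human DOR, MOR or KOR, grown in DMEM/F12 with 10% heat-inactivated FBS and G418 selection. Concentration curves of agonist incubated with 0.1 nM 35S-GTPγS for 1 h at 30 °C, then filtered and scintillation counted. […] EC50 and Emax from 3-parameter fit, Hill slope fixed at 1. Mean ± SEM, N = 3.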

[5] = target: T1, Delta-type opioid receptor; test: Agonist activity at human DOR expressed in CHO cell membranes after 1 hr by [35S]GTPgammaS binding assay relative to SNC80; type: functional; procedure, shortened: as §1
Mu-type opioid receptor [6] = target: T2, Mu-type opioid receptor; test: Agonist activity at human MOR expressed in CHO cell membranes after 1 hr by [35S]GTPgammaS binding assay; type: functional
Procedure, shortened: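 Membranes (15 μg protein) from CHO cells stably expressing human DOR, MOR or KOR, grown in DMEM/F12 with 10% heat-inactivated FBS and G418 selection. Concentration curves of agonist incubated with 0.1 nM 35S-GTPγS for 1 h at 30 °C, then filtered and scintillation counted. EC50 and Emax from 3-parameter fit, Hill slope fixed at 1. Mean ± SEM, N = 3.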

Mu-type opioid receptor [7] = target: T2, Mu-type opioid receptor; test: Agonist activity at human MOR expressed in CHO cell membranes after 1 hr by [35S]GTPgammaS binding assay relative to DAMGO; type: functional; procedure, shortened: as §1
[8] = target: T3, Kappa-type opioid receptor; test: Agonist activity at human KOR expressed in CHO cell membranes after 1 hr by [35S]GTPgammaS binding assay; type: functional; procedure, shortened: as §1
[9] = target: T3, Kappa-type opioid receptor; test: Agonist activity at human KOR expressed in CHO cell membranes after 1 hr by [35S]GTPgammaS binding assay relative to U50,488; type: functional; procedure, shortened: as §1

T2 sequence (P35372 whole entry): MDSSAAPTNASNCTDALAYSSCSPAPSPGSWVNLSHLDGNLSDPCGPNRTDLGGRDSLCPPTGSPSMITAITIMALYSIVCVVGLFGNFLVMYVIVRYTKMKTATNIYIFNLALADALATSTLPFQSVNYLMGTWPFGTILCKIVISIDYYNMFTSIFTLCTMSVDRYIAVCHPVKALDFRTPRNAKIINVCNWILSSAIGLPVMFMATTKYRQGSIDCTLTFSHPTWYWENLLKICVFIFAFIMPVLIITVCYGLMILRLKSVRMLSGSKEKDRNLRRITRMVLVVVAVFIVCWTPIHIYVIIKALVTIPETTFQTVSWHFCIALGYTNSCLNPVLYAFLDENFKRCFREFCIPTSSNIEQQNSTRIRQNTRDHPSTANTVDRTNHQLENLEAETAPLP
T1 sequence (P41143 whole entry): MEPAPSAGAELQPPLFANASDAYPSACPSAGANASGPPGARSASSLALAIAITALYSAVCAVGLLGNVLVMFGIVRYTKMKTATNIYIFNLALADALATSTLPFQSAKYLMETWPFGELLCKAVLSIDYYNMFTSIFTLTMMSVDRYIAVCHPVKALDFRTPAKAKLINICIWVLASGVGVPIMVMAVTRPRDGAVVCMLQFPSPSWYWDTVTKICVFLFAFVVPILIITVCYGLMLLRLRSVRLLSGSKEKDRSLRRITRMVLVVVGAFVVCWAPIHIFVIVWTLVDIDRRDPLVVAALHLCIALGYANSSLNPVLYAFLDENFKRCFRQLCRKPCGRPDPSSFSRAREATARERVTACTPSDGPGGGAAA
T3 sequence (P41145 whole entry): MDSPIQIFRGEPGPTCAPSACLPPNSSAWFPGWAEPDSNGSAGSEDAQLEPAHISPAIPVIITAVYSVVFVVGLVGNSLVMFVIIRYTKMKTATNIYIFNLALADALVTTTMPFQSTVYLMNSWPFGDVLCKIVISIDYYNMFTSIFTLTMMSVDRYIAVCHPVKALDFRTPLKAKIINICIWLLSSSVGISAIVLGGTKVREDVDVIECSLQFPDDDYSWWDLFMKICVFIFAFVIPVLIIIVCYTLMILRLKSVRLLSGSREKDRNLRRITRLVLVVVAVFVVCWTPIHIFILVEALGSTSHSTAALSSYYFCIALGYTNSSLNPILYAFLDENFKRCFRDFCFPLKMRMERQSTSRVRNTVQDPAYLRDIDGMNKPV

| Structure (SMILES) | Ki [1] | Ki (Mu-type opioid receptor [2]) | Ki [3] | Ratio Ki (Homo sapiens) | EC50 [4] | Emax [5] | EC50 (Mu-type opioid receptor [6]) | Emax (Mu-type opioid receptor [7]) | EC50 [8] | Emax [9] |
| --- | --- | --- | --- | --- | --- | --- | --- | --- | --- | --- |
| CN(C)c1cccc2c(S(=O)(=O)NCCN3C(=O)C4=C(SC[C@@H](NC(=O)[C@@H](N)Cc5ccc(O)cc5)C(=O)NCC(=O)N[C@@H](Cc5ccccc5)C(=O)NNC(=O)[C@H](Cc5ccccc5)NC(=O)CNC(=O)[C@H](NC(=O)[C@@H](N)Cc5ccc(O)cc5)CS4)C3=O)cccc12 | 15 nM | 91 nM | > 3330 nM | 5 to 8 | 40 nM | 47% | 21 nM | 79% | 460 nM | 46% |
| Cc1cc(=O)oc2ccc(N3C(=O)C4=C(SC[C@@H](NC(=O)[C@@H](N)Cc5ccc(O)cc5)C(=O)NCC(=O)N[C@@H](Cc5ccccc5)C(=O)NNC(=O)[C@H](Cc5ccccc5)NC(=O)CNC(=O)[C@H](NC(=O)[C@@H](N)Cc5ccc(O)cc5)CS4)C3=O)cc12 | 120 nM | 790 nM | > 3330 nM | 5 to 8 | 190 nM | 55% | 290 nM | 80% | 4100 nM | 50% |
| Cc1cc(=O)oc2cc(NC(=O)CCN3C(=O)C4=C(SC[C@@H](NC(=O)[C@@H](N)Cc5ccc(O)cc5)C(=O)NCC(=O)N[C@@H](Cc5ccccc5)C(=O)NNC(=O)[C@H](Cc5ccccc5)NC(=O)CNC(=O)[C@H](NC(=O)[C@@H](N)Cc5ccc(O)cc5)CS4)C3=O)ccc12 | 98 nM | 510 nM | > 3330 nM | 5 to 8 | 250 nM | 62% | 270 nM | 120% | 1000 nM | 60% |
